How the values were obtained:
[1] = tested on: V79; assay: Cytotoxicity of compound was assessed against suspended V79 cells exposed to 0.1 mM DFMO and 4 uM spermidine under aerobic conditions in clonogenic assay; assay type: functional, Cricetulus griseus
How it was run: (§1)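 Clonogenic assay in suspended V79 Chinese hamster lung fibroblasts exposed to drug in air (A) or N2 (H). CT50 is the drug concentration (mM) that cuts clonogenicity to 50% of matched controls; mean ± SEM of 4 determinations. Where used, DFMO was given to exponentially growing monolayers in air for 48 h beforehand. Spermidine was added alongside the drug under the same conditions. Student's t-test was run against matched controls.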

[2] = Ratio of CT50 in aerobic condition to CT50 in hypoxic condition (CT50A/CT50H); assay type: functional
How it was run: (§2)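 Ratio of aerobic to hypoxic CT50 (CT50A/CT50H, air vs N2) from clonogenic assays in suspended V79 cells; each CT50 is the mean of 4 determinations. Where used, DFMO pretreatment was given to monolayers in air for 48 h. Spermidine was co-administered with the drug under the same conditions.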

[3] = tested on: V79; assay: Cytotoxicity of compound was assessed against suspended V79 cells under aerobic conditions in clonogenic assay; assay type: functional, Cricetulus griseus; how it was run: as §1
[4] = tested on: V79; assay: Cytotoxicity of compound was assessed against suspended V79 cells exposed to 1 mM DFMO and 0.5 mM spermidine under aerobic conditions in clonogenic assay; assay type: functional, Cricetulus griseus; how it was run: as §1
[5] = tested on: V79; assay: Cytotoxicity of compound was assessed against suspended V79 cells treated with 4 uM spermidine under aerobic conditions in clonogenic assay; assay type: functional, Cricetulus griseus; how it was run: as §1
[6] = Ratio of CT50 in aerobic condition to CT50 in hypoxic condition when V79 cells were exposed to 4 uM spermidine (CT50A/CT50H); assay type: functional; how it was run: as §2
[7] = tested on: V79; assay: Cytotoxicity of compound was assessed against suspended V79 cells exposed to 1 mM DFMO for 48 hr under hypoxic conditions in clonogenic assay; assay type: functional, Cricetulus griseus; how it was run: as §1
[8] = Ratio of CT50 in aerobic condition to CT50 in hypoxic condition when V79 cells were exposed to 4 uM spermidine and 0.1 mM DFMO (CT50A/CT50H); assay type: functional; how it was run: as §2
[9] = tested on: V79; assay: Cytotoxicity of compound was assessed against suspended V79 cells exposed to 1 mM DFMO for 48 hr under aerobic conditions in clonogenic assay; assay type: functional, Cricetulus griseus; how it was run: as §1
[10] = tested on: V79; assay: Cytotoxicity of compound was assessed against suspended V79 cells exposed to 4 uM spermidine under hypoxic conditions in clonogenic assay; assay type: functional, Cricetulus griseus; how it was run: as §1
[11] = tested on: V79; assay: Cytotoxicity of compound was assessed against suspended V79 cells under hypoxic conditions in clonogenic assay; assay type: functional, Cricetulus griseus; how it was run: as §1
[12] = tested on: V79; assay: Cytotoxicity of compound was assessed against suspended V79 cells exposed to 0.1 mM DFMO and 4 uM spermidine under hypoxic conditions in clonogenic assay; assay type: functional, Cricetulus griseus; how it was run: as §1
[13] = Ratio of CT50 in aerobic condition to CT50 in hypoxic condition when V79 cells were exposed to 1 mM DFMO (CT50A/CT50H); assay type: functional; how it was run: as §2

Cl.Cl.Cl.NCCCCN(CCCN)CC(O)Cn1ccnc1[N+](=O)[O-] (stereo not drawn)
CT50 [1]: 1.15 mM
Ratio [2]: 2
CT50 [3]: 2.6 mM
CT50 [4]: 0.63 mM
CT50 [5]: 2.64 mM
Ratio [6]: 2.3
CT50 [7]: 0.74 mM
Ratio [8]: 1.3
CT50 [9]: 1.63 mM
CT50 [10]: 1.15 mM
CT50 [11]: 1.28 mM
CT50 [12]: 0.88 mM
Ratio [13]: 2.2
